# Calls of active or inactive are those of the source. The calls are words filed in the database; no cut-off is given here.
# Columns and labels:
# [1] = tested on: Mus musculus; assay: Potency index, ratio of morphine ED50 to test compound ED50 for antinociceptive activity in po dosed 129Sv6 mouse model assessed as peak effect measured at 15 mins by radiant heat tail flick assay; type: functional; settings: 0.25 h
# [2] = tested on: Mus musculus; assay: Antinociceptive activity in po dosed C57BL/6J mouse model assessed as peak effect measured at 20 mins by radiant heat tail flick assay; type: functional
# [3] = tested on: Mus musculus; assay: Potency index, ratio of morphine ED50 to test compound ED50 for antinociceptive activity in po dosed C57BL/6J mouse model assessed as peak effect measured at 20 mins by radiant heat tail flick assay; type: functional
# [4] = tested on: Mus musculus; assay: Antinociceptive activity in sc dosed 129Sv6 mouse model assessed as peak effect measured at 15 mins by radiant heat tail flick assay; type: functional; settings: 129Sv6, 0.25 h
# [5] = Drug concentration in C57BL/6J mouse brain at 1 mg/kg, sc measured after 20 mins by LC-MS/MS analysis; type: ADME, organism-based; settings: read-out: Ct
# [6] = Toxicity in C57BL/6J mouse assessed as hyperlocomotion at 1 mg/kg, sc measured after 20 mins; type: organism-based; settings: in vivo
# [7] = Drug concentration in C57BL/6J mouse plasma at 1 mg/kg, sc measured after 20 mins by LC-MS/MS analysis; type: ADME, organism-based
# [8] = molecular target: Kappa-type opioid receptor (Mus musculus) (UniProt P33534); assay: (§1) Agonist activity at mouse KOR expressed in CHO cell membranes assessed as stimulation of [35S]-GTPgammaS binding incubated for 60 mins by scintillation spectroscopy analysis; settings: Membrane
# In short: (§2)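 CHO cell membranes stably expressing cloned mouse opioid receptors; agonist-stimulated [35S]GTPγS binding. Three independent experiments, each in triplicate.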
# [9] = molecular target: Mu-type opioid receptor (Mus musculus) (UniProt P42866); assay: Agonist activity at mouse MOR expressed in CHO cell membranes assessed as stimulation of [35S]-GTPgammaS binding by measuring maximal efficacy incubated for 60 mins by scintillation spectroscopy analysis relative DAMGO; settings: Membrane, filed as agonist
# In short: (§3)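 CHO cell membranes stably expressing cloned mouse opioid receptors; agonist-stimulated [35S]GTPγS binding. […] Three independent experiments, each in triplicate.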
# [10] = molecular target: T1, Kappa-type opioid receptor (Mus musculus, UniProt P33534); assay: as §1; set-up: species or system Membrane; in short: as §2
# [11] = molecular target: Kappa-type opioid receptor (Mus musculus) (UniProt P33534); assay: Agonist activity at mouse KOR expressed in CHO cell membranes assessed as stimulation of [35S]-GTPgammaS binding by measuring maximal efficacy incubated for 60 mins by scintillation spectroscopy analysis relative to U50,488H; settings: Membrane, filed as agonist; in short: as §3
# [12] = molecular target: Delta-type opioid receptor (Mus musculus) (UniProt P32300); assay: (§4) Antagonist activity at mouse DOR expressed in CHO cell membranes assessed as inhibition of DPDPE induced [35S]-GTPgammaS binding incubated for 60 mins by scintillation spectroscopy analysis; settings: Membrane
# [13] = molecular target: T2, Delta-type opioid receptor (Mus musculus, UniProt P32300); assay: Displacement of [125]IBNtxA from mouse DOR stably expressed in CHO cell membranes incubated for 90 mins; set-up: species or system Membrane
# In short: (§5)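 MOR: 50 mM potassium phosphate with 5 mM MgSO4, 20 μg/mL protein. KOR and DOR: 50 mM potassium phosphate pH 7.0, 40 μg/mL protein. 25 °C, 90 min; glass-fiber filtration; levallorphan 8 μM defines nonspecific binding. Ki from IC50; at least three replicates.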
# [14] = molecular target: T3, Mu-type opioid receptor (Mus musculus, UniProt P42866); assay: Displacement of [125]IBNtxA from mouse MOR stably expressed in CHO cell membranes incubated for 90 mins; set-up: species or system Membrane; in short: as §5
# [15] = molecular target: T3, Mu-type opioid receptor; assay: Agonist activity at mouse MOR expressed in CHO cell membranes assessed as stimulation of [35S]-GTPgammaS binding incubated for 60 mins by scintillation spectroscopy analysis; set-up: species or system Membrane; in short: as §2
# [16] = molecular target: T1, Kappa-type opioid receptor; assay: Displacement of [125]IBNtxA from mouse KOR stably expressed in CHO cell membranes incubated for 90 mins; set-up: species or system Membrane; in short: as §5
# [17] = molecular target: T2, Delta-type opioid receptor; assay: as §4; set-up: species or system Membrane
# Sequence of Mu-type opioid receptor (Mus musculus) (P42866 whole entry): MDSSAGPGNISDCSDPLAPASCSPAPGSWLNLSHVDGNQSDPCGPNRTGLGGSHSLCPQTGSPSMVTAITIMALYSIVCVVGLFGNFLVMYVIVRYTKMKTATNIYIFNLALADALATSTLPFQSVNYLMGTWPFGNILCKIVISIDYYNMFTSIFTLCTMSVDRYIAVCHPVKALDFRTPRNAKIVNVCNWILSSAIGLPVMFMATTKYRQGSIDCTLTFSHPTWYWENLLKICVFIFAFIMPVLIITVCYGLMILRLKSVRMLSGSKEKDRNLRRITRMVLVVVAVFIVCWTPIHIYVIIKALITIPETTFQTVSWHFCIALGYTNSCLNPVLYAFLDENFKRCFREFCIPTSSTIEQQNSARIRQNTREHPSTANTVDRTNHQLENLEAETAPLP
# T3 sequence (P42866 whole entry): as above
# T2 sequence (P32300 whole entry): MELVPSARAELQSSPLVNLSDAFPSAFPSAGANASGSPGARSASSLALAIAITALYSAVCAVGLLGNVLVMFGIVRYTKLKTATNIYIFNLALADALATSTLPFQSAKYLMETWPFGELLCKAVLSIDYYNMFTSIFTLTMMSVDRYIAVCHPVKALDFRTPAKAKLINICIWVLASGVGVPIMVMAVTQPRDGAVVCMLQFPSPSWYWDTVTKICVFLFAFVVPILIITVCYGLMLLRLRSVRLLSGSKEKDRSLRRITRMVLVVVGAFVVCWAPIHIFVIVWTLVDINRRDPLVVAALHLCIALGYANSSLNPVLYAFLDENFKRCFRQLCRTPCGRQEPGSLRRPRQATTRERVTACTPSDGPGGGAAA
# T1 sequence (P33534 whole entry): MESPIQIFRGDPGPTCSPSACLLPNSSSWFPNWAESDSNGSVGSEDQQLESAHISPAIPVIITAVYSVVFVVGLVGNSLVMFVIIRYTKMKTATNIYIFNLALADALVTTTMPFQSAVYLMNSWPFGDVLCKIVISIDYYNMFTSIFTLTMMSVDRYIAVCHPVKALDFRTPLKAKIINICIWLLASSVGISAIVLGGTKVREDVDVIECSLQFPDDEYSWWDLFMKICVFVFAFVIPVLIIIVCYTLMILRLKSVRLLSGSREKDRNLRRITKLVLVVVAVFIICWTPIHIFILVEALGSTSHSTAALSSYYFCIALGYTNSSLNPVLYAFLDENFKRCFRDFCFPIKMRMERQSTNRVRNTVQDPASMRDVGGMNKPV
# Sequence of Kappa-type opioid receptor (Mus musculus) (P33534 whole entry): as above
# Sequence of Delta-type opioid receptor (Mus musculus) (P32300 whole entry): as the sequence (P32300 whole entry) above
Compound,Ratio ED50 [1],ED50 [2] [mg/kg],Ratio ED50 [3],ED50 [4] [mg/kg],concentration at 20 min [5] [nM],Activity [6],concentration at 20 min [7] [nM],Activity [8],Emax [9] [%],EC50 [10] [nM],Emax [11] [%],inhibition [12],Ki [13] [nM],Ki [14] [nM],EC50 [15] [nM],Ki [16] [nM],IC50 [17] [nM]
CO/C=C(/C(=O)OC)[C@@H]1CCN2CC[C@]3(Nc4cccc(OC)c4C3=O)[C@@H]2C1,2,0.26,2,0.3,70,Non-Toxic,410,,,,,,,,,,
CC[C@H]1CN2CCc3c([nH]c4cccc(OC)c34)[C@@H]2C[C@@H]1/C(=C\OC)C(=O)OC,,,,,,,,inactive,43,,,,,,,,
CC[C@@H]1CN2CCc3c([nH]c4cccc(O[C@@H]5O[C@H](C(=O)O)[C@@H](O)[C@H](O)[C@H]5O)c34)[C@@H]2C[C@@H]1/C(=C\OC)C(=O)OC,,,,> 30,,,,,102,1140,98,inactive,3240,1670,5780,1270,
CC[C@@H]1CN2CCc3c([nH]c4cccc(O)c34)[C@@H]2C[C@@H]1/C(=C\OC)C(=O)OC,,,,> 100,,,,,62,858,87,inactive,1880,216,,1180,
C=C[C@H]1CN2CCc3c([nH]c4cccc(OC)c34)[C@@H]2C[C@@H]1/C(=C\OC)C(=O)OC,,,,> 100,,,,,54,3590,57,,3390,666,9380,883,> 10000

# — ChEMBL document CHEMBL5233277, “Oxidative Metabolism as a Modulator of Kratom's Biological Actions” (J Med Chem, 2021)
